Experimental findings from ChEMBL document CHEMBL1123137 (J Med Chem, 1985) are described below.

The nature of data set [1]: HPLC capacity factor (k'). Type of data set: ADME.
A short description of data set [2]: Molar potency ratio was evaluated at 50 uM.
Data set [3] is described as follows: Maximum increase in coronary flow (percent) of N6-modified adenosines at 27 uM.
Data set [4] is described as follows: Ionisation constant (pKa). The data set is classed as physicochemical.
The target in data set [5] is Adenosine receptor A2a (Canis lupus familiaris) (UniProt P11617). Kind of data set: Molar potency ratio was evaluated.
Data set [6] can be described thus: Molar potency ratio was evaluated at 27 uM.
Data set [7] is described as follows: Molar potency ratio was evaluated at 107 uM.
Data set [8] in a line: Molar potency ratio was evaluated at 61 uM.
Data set [9] can be described thus: Molar potency ratio was evaluated at 46 uM.
Another data set has as its target Albumin (Bos taurus, UniProt P02769). In words: Serum albumin binding. To be noted: cattle. The method in brief:
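Affinity for bovine serum albumin measured by Hummel–Dreyer method adapted for HPLC. Samples of BSA (0.25–2 g/dL) with 25 μM analogue in 0.1 M NaH2PO4, pH 7.4, were applied to an Aquapore OH-100 column equilibrated with 25 μM analogue in the same buffer. Effluent absorbance was read at 254 nm. Duplicate estimates were made at each of two BSA concentrations, usually 1 and 2 g/dL.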

Data set [10] can be described thus: Molar potency ratio was evaluated at 37 uM.
The nature of data set [11]: Molar potency ratio was evaluated at 35 uM.
Data set [12] is described as follows: Molar potency ratio was evaluated at 47 uM.
Data set [13] can be described thus: Molar potency ratio was evaluated at 18 uM.

Chain of Albumin (P02769 whole entry): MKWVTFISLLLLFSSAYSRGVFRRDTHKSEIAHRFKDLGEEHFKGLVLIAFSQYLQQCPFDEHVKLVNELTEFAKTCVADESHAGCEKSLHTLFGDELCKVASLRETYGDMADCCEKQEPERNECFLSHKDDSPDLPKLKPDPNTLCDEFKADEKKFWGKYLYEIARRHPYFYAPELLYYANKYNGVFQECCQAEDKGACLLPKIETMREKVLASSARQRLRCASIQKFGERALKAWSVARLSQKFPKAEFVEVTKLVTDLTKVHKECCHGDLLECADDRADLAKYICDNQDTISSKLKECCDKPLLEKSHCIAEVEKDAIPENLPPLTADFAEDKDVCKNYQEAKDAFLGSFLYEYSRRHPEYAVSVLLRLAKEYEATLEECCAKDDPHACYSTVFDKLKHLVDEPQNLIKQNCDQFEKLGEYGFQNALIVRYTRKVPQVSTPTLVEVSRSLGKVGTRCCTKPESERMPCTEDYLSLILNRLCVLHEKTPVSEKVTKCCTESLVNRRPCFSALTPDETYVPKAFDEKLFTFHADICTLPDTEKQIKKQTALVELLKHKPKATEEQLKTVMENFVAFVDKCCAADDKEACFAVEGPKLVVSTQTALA
Chain of Adenosine receptor A2a (Canis lupus familiaris) (P11617 whole entry, looked up): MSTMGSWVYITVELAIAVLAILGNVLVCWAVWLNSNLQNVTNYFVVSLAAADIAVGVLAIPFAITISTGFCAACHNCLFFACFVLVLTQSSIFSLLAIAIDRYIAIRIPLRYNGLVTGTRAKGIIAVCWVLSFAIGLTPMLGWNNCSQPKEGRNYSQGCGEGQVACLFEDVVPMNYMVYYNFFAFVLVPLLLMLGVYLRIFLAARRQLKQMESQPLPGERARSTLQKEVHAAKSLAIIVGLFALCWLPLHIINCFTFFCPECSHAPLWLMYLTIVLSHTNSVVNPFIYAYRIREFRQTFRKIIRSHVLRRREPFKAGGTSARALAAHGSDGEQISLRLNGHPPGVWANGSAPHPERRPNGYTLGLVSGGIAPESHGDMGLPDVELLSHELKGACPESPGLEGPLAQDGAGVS

Regarding `CC(C)(CCc1ccccc1)Nc1ncnc2c1ncn2C1O[C@H](CO)[C@@H](O)[C@H]1O` (stereo partly specified), the “k'” value in data set [1] was found to be 18.7. Also, in [2], the MPR was determined as 4%.
Turning to `CC(C)(Nc1ncnc2c1ncn2C1O[C@H](CO)[C@@H](O)[C@H]1O)c1ccccc1` (stereo partly specified), the “k'” value in [1] is listed as 4.45. Also, the max coronary flow increase in [3] was 7%.
In general, pKa refers to the negative logarithm of the acid dissociation constant. A lower pKa goes with a group that gives up its proton readily. In [4], `C[C@@H](Nc1ncnc2c1ncn2[C@@H]1O[C@H](CO)[C@@H](O)[C@H]1O)c1ccccc1` displayed a pKa of 3.3. The “k'” value in data set [1] is listed as 1.64. Moreover, in data set [5], the MPR was determined as 0.52.
As for `OC[C@H]1OC(n2cnc3c(NC45C[C@H]6C[C@@H](C4)C[C@@H](C5)C6)ncnc32)[C@H](O)[C@@H]1O` (stereo partly specified), in [1], the “k'” value came to 19.6. For the same compound, the MPR in data set [6] amounted to 0.
With `OC[C@H]1OC(n2cnc3c(OCCc4ccccc4)ncnc32)[C@H](O)[C@@H]1O` (stereo partly specified), the “k'” value in data set [1] amounted to 2.36. For the same compound, the MPR in data set [7] is 9%.
As for `OC[C@H]1OC(n2cnc3c(NC(c4ccccc4)c4ccccc4)ncnc32)[C@H](O)[C@@H]1O` (stereo partly specified), the “k'” value in data set [1] worked out at 6.11. The MPR in data set [8] is 27%.
As for `OC[C@H]1O[C@@H](n2cnc3c(NCCc4ccccc4)ncnc32)[C@H](O)[C@@H]1O`, in data set [4], the pKa was 3.6. Also, the “k'” value in [1] was 1.77. For the same compound, in data set [5], the MPR is 2.
For the compound `CC1(Nc2ncnc3c2ncn3C2O[C@H](CO)[C@@H](O)[C@H]2O)CCCCC1` (stereo partly specified), the “k'” value in [1] amounted to 9.29. Further, the MPR in data set [9] turned out to be 5%.
For `OC[C@H]1O[C@@H](n2cnc3c(NC4CCCCCCC4)ncnc32)[C@H](O)[C@@H]1O`, the “k'” value in [1] was 8.8. This compound also returned an Amount bound at Albumin of 10.1 M/g. The MPR in data set [10] amounted to 12%.
On to `CC(C)(C)Nc1ncnc2c1ncn2C1O[C@H](CO)[C@@H](O)[C@H]1O` (stereo partly specified), for which the “k'” value in [1] was found to be 2.44. The MPR in data set [11] worked out at 7%.
Take `CC1(C)C2CCC(CNc3ncnc4c3ncn4C3O[C@H](CO)[C@@H](O)[C@H]3O)C1C2` (stereo partly specified): the “k'” value in data set [1] was found to be 21. Besides, the MPR in data set [10] turned out to be 8%.
As for `CCC(C)(C)Nc1ncnc2c1ncn2C1O[C@H](CO)[C@@H](O)[C@H]1O` (stereo partly specified), in data set [1], the “k'” value is given as 4.28. Besides, the MPR in data set [12] is 12%.
For `OCCNc1ncnc2c1ncn2C1O[C@H](CO)[C@@H](O)[C@H]1O` (stereo partly specified), the “k'” value in data set [1] was determined as 0.14. For the same compound, at Albumin, the Amount bound was found to be 0.53 M/g. In addition, in data set [5], the MPR amounted to 0.14.
In data set [4], `CC[C@@H](C)Nc1ncnc2c1ncn2[C@@H]1O[C@H](CO)[C@@H](O)[C@H]1O` registered a pKa of 3.7. In data set [1], the “k'” value was found to be 0.89. On Albumin, the Amount bound is 0.36 M/g. Besides, the MPR in data set [5] is 0.88.
For the compound `CC(C)Nc1ncnc2c1ncn2[C@@H]1O[C@H](CO)[C@@H](O)[C@H]1O`, the “k'” value in data set [1] is reported as 0.54. Also, the Amount bound on Albumin came out at 0.41 M/g. Also, the MPR in data set [5] turned out to be 0.71.
`OC[C@H]1OC(n2cnc3c(NC4C5C[C@H]6C[C@@H](C5)C[C@@H]4C6)ncnc32)[C@H](O)[C@@H]1O` (stereo partly specified): in data set [1], the “k'” value is 12.2. Besides, the MPR in [13] stood at 0.
`CCCCNc1ncnc2c1ncn2[C@@H]1O[C@H](CO)[C@@H](O)[C@H]1O`: the “k'” value in data set [1] amounted to 1.59. This compound also displayed an Amount bound at Albumin of 1.06 M/g. Also, the MPR in data set [5] turned out to be 0.38.
Take `C[C@H](Cc1ccccc1)Nc1ncnc2c1ncn2[C@@H]1O[C@H](CO)[C@@H](O)[C@H]1O` [(R)-PIA]: the pKa in [4] stood at 3.4. In addition, the “k'” value in data set [1] came to 2.57.
On to `CCC(CC)Nc1ncnc2c1ncn2C1O[C@H](CO)[C@@H](O)[C@H]1O` (stereo partly specified), for which the pKa in data set [4] was determined as 3.3. In data set [1], the “k'” value stood at 1.64. Besides, the Amount bound at Albumin stood at 0.78 M/g. Further, the MPR in data set [5] stood at 4.
In the case of `CC(CC1CCCCC1)Nc1ncnc2c1ncn2C1O[C@H](CO)[C@@H](O)[C@H]1O` (stereo partly specified), the “k'” value in [1] was determined as 8.92. The Amount bound on Albumin is 19.3 M/g. Moreover, in data set [5], the MPR stood at 0.15.
